Peptide text beside a SMILES is read from it. * marks the point of attachment. Cbz = O=C(OCc1ccccc1)*
Test system: HeLa cells
Experiment: Radiolabel pulse-chase of cellular protein breakdown
Assay type: cell-based, human
Details: 35S-Met/35S-Cys label, 4 hr chase
In short: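 Cellular proteins were metabolically labeled with ³⁵S-Met and ³⁵S-Cys, then chased in unlabeled ("cold") medium. During the chase, cells were left untreated or given DMSO, test compound, or the proteasome inhibitor MG132 as a reference. Compounds were tested at more than one concentration to follow degradation across doses. Bars show mean values.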

In the case of `CC(C)C[C@@H](C=O)NC(=O)[C@H](CC(C)C)NC(=O)[C@H](CC(C)C)NC(=O)OCc1ccccc1` [MG132] (Cbz-Leu-Leu-Leu-aldehyde), the cellular protein breakdown is reported as “inhibit”.

Source: paper PMC7341950 (Nature chemistry, 2019)
